Assay results: ChEMBL document CHEMBL1126581 (J Med Chem, 1993)
Where a SMILES comes first, the peptide text is derived from it. [ ]: non-standard residue; d: D form. The star is where a group is joined. dHpg = N[C@@H](C(=O)O)c1ccc(O)cc1; dChg = N[C@@H](C(=O)O)C1CCCCC1; dPhg = N[C@@H](C(=O)O)c1ccccc1; Boc = CC(C)(C)OC(=O)*

Experiments:
[1] = biological target: Coagulation factor X (Bos taurus) (UniProt P00743); assay: Inhibitory activity against factor Xa
[2] = Selectivity was expressed as the ratio is IC 50 of t-PA / thrombin
How it was run: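 Ratio of t-PA IC50 to thrombin IC50. Amidolytic assays in 0.1 M Tris-HCl (pH 7.4) at 25 °C: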

[3] = biological target: Plasminogen (Homo sapiens, UniProt P00747); assay: Inhibitory activity against plasmin
[4] = Selectivity was expressed as the ratio is IC 50 of plasmin / thrombin
How it was run: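 Ratio of plasmin IC50 to thrombin IC50. Amidolytic assays at 25 °C in 0.1 M Tris-HCl (pH 7.4):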

[5] = biological target: Serine protease 1 (Homo sapiens, UniProt P07477); assay: Inhibitory activity against trypsin
How it was run: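 Trypsin 93 ng/mL hydrolysing Bz-Phe-Val-Arg-pNA 0.125 mg/mL, 0.1 M Tris-HCl pH 7.4, 25 °C. […] Varying peptide concentrations, 5-min preincubation. IC50 is the concentration producing 50% inhibition of activity against a blank control.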

[6] = biological target: Prothrombin (Bos taurus) (UniProt P00735); assay: Inhibitory activity against thrombin

Chain of Coagulation factor X (Bos taurus) (P00743 whole entry, looked up): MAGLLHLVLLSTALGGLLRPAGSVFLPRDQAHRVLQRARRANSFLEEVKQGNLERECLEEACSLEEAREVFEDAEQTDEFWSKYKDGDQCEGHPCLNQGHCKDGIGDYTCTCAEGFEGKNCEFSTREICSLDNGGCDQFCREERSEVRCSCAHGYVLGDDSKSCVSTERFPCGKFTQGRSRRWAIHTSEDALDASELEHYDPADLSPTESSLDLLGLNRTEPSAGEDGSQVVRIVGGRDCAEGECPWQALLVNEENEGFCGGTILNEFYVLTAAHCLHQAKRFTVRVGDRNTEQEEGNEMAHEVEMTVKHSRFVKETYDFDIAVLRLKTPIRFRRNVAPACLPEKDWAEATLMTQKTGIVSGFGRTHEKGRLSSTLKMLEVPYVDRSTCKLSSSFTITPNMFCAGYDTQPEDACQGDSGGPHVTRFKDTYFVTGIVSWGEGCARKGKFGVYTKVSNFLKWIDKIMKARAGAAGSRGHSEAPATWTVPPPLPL
Chain of Serine protease 1 (P07477 whole entry): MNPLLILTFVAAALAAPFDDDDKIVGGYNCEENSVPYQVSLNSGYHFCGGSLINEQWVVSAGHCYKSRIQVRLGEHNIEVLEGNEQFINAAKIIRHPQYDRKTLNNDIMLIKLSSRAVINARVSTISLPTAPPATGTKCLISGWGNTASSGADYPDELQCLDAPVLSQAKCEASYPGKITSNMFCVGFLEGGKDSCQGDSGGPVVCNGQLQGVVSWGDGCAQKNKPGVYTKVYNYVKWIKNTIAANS
Chain of Plasminogen (P00747 97-580 limits assumed): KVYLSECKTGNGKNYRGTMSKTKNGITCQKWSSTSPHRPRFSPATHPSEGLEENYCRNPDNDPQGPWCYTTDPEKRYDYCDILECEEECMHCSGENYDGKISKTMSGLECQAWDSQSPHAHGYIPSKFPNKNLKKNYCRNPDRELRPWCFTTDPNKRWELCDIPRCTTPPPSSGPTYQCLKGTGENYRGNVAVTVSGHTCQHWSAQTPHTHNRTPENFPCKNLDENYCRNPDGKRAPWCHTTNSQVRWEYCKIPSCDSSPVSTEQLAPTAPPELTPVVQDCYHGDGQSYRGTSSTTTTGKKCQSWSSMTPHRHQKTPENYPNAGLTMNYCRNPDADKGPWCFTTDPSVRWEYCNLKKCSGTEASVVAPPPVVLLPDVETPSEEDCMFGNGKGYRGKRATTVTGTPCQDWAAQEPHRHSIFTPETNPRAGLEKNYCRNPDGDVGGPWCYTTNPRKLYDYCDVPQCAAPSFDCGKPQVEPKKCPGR
Chain of Plasminogen (P00747 581-810 limits assumed): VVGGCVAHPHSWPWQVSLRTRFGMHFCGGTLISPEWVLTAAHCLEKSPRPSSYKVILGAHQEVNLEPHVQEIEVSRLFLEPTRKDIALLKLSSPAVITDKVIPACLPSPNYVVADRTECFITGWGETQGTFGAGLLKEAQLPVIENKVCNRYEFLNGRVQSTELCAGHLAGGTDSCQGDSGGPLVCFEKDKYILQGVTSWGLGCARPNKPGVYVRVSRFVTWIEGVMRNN

Row | Structure (SMILES) | IC50 [1] | Selectivity ratio [2] | IC50 [3] | Selectivity ratio [4] | IC50 [5] | IC50 [6]
1 | CC(C)(C)OC(=O)N[C@@H](C(=O)N1CCC[C@H]1C(=O)N[C@H](C=O)CCCN=C(N)N)c1ccsc1 | 190 nM | 180 | 150 nM | 2 | 13 nM | 73 nM
2 | CN[C@@H](C(=O)N1CCC[C@H]1C(=O)N[C@H](C=O)CCCN=C(N)N)c1ccccc1 |  | 2300 |  | 30 |  | 
3 | CC(C)(C)OC(=O)NC(C(=O)N1CCC[C@H]1C(=O)NC(C=O)CCCN=C(N)N)c1ccc(Cl)c(Cl)c1 (some centres not stated) |  | 1100 |  | 6 |  | 
4 | CC(C)(C)OC(=O)NC(C(=O)N1CCC[C@H]1C(=O)NC(C=O)CCCN=C(N)N)c1cccc(C(F)(F)F)c1 (some centres not stated) | 1400 nM | 560 | 130 nM | 5 | 19 nM | 27 nM
5 | CC(C)(C)OC(=O)N[C@@H](C(=O)N1CCC[C@H]1C(=O)N[C@H](C=O)CCCN=C(N)N)c1ccc(O)cc1 (Boc-[dHpg]-Pro-Arg-aldehyde) | 200 nM | 180 | 94 nM | 1 | 17 nM | 89 nM
6 | N=C(N)NCCC[C@@H](C=O)NC(=O)[C@@H]1CCCN1C(=O)[C@@H]1NCCc2ccccc21 |  |  | 1500 nM |  | 23 nM | 19 nM
7 | CC(C)(C)OC(=O)N[C@@H](C(=O)N1CCC[C@H]1C(=O)N[C@H](C=O)CCCN=C(N)N)c1ccccc1 (Boc-[dPhg]-Pro-Arg-aldehyde) | 260 nM | 540 | 98 nM | 6 | 9.8 nM | 16 nM
8 | CC(C)(C)OC(=O)N[C@@H](C(=O)N1CCC[C@H]1C(=O)NC(C=O)CCCN=C(N)N)c1cccc2ccccc12 (some centres not stated) |  | 870 |  | 30 |  | 
9 | CC[C@H](C(=O)N1CCC[C@H]1C(=O)NC(C=O)CCCN=C(N)N)c1ccccc1 (some centres not stated) |  | > 800 |  | 160 |  | 
10 | CN[C@@H](C(=O)N1CCC[C@H]1C(=O)N[C@H](C=O)CCCNC(=N)N)c1ccccc1 | 2200 nM |  | 490 nM |  | 18 nM | 18 nM
11 | C[C@H](C(=O)N1CCC[C@H]1C(=O)NC(C=O)CCCNC(=N)N)c1ccccc1 (some centres not stated) | 31000 nM |  | 18000 nM |  | 180 nM | 94 nM
12 | N=C(N)NCCC[C@@H](C=O)NC(=O)[C@@H]1CCCN1C(=O)[C@H]1Cc2ccccc2CN1 | 4100 nM |  |  |  | 19 nM | 25 nM
13 | CC(C)(C)OC(=O)N[C@H](Cc1ccccc1)C(=O)N1CCC[C@H]1C(=O)N[C@H](C=O)CCCN=C(N)N | 1600 nM | 20 | 190 nM | 4 | 14 nM | 45 nM
14 | CC(C)(C)OC(=O)N[C@@H](C(=O)N1CCC[C@H]1C(=O)N[C@H](C=O)CCCN=C(N)N)C1CCCCC1 (Boc-[dChg]-Pro-Arg-aldehyde) | 81 nM | 190 | 81 nM | 7 | 13 nM | 12 nM
15 | CC(C)(C)OC(=O)NC(C(=O)N1CCC[C@H]1C(=O)NC(C=O)CCCNC(=N)N)c1ccc(Cl)c(Cl)c1 (some centres not stated) | 69 nM |  | 180 nM |  | 15 nM | 28 nM
16 | CO[C@H](C(=O)N1CCC[C@H]1C(=O)NC(C=O)CCCN=C(N)N)c1ccccc1 (some centres not stated) | 27000 nM | 3400 | 15000 nM | 60 |  | 250 nM
17 | CC(C)(C)OC(=O)N[C@H](C(=O)N1CCC[C@H]1C(=O)N[C@H](C=O)CCCN=C(N)N)c1ccc(F)cc1 | 6700 nM | 1100 | 770 nM | 9 | 24 nM | 85 nM
18 | CC(C)(C)OC(=O)N[C@@H](C(=O)N1CCC[C@H]1C(=O)N[C@H](C=O)CCCN=C(N)N)c1ccc(F)cc1 | 1600 nM | 600 | 85 nM | 4 | 19 nM | 30 nM
19 | NC(N)=NCCC[C@@H](C=O)NC(=O)[C@@H]1CCCN1C(=O)[C@H](N)c1ccccc1 (H-[dPhg]-Pro-Arg-aldehyde) | 1600 nM | 2200 | 910 nM | 50 | 19 nM | 18 nM
20 | N=C(N)NCCC[C@@H](C=O)NC(=O)[C@@H]1CCCN1C(=O)C1CCc2ccccc2N1 (some centres not stated) | 12000 nM | 210 | 15000 nM | 5 | 570 nM | 3100 nM
21 | C[C@H](C(=O)N1CCC[C@H]1C(=O)NC(C=O)CCCN=C(N)N)c1ccccc1 (some centres not stated) |  | > 100 |  | 190 |  | 
22 | CC[C@H](C(=O)N1CCC[C@H]1C(=O)NC(C=O)CCCNC(=N)N)c1ccccc1 (some centres not stated) | 33000 nM |  | 21000 nM |  | 350 nM | 130 nM
23 | C[C@@H](C(=O)N1CCC[C@H]1C(=O)NC(C=O)CCCN=C(N)N)c1ccccc1 (some centres not stated) | 81000 nM |  | 41000 nM | 8 | 890 nM | 5100 nM
24 | CC(C)(C)OC(=O)N[C@H](C(=O)N1CCC[C@H]1C(=O)NC(C=O)CCCNC(=N)N)c1cccc2ccccc12 (some centres not stated) | 210 nM |  | 180 nM |  | 29 nM | 55 nM
25 | CC(C)(C)OC(=O)N[C@H](C(=O)N1CCC[C@H]1C(=O)NC(C=O)CCCN=C(N)N)c1cccc2ccccc12 (some centres not stated) |  |  |  | 3 |  | 
26 | CC(C)(C)OC(=O)N[C@@H](C(=O)N1CCC[C@H]1C(=O)NC(C=O)CCCNC(=N)N)c1cccc2ccccc12 (some centres not stated) | 1400 nM |  | 620 nM |  | 14 nM | 23 nM
27 | CC(C)(C)OC(=O)N[C@@H](C(=O)N1CCC[C@H]1C(=O)NC(C=O)CCCN=C(N)N)c1ccc2ccccc2c1 (some centres not stated) | 50 nM | 670 | 55 nM | 3 | 9 nM | 18 nM
